Laboratory results as given in ChEMBL document CHEMBL1154881, “Synthesis and antimicrobial activities of novel 1,5-diaryl pyrazoles” (2010).
≈ marks a conversion by molar mass, not a printed value.

Experiments:
[1] = system: Staphylococcus aureus; assay: Antibacterial activity against Staphylococcus aureus ATTC 25923 after 24 hrs by disk diffusion method; type: functional
Method in brief: (§1)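 Disc diffusion, each concentration tested in triplicate on nutrient agar seeded separately with fresh bacteria. Incubation 37 °C, 24 h. Solvent and growth controls included. Zones of inhibition recorded. The K. pneumoniae strain was recultured.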

[2] = system: Escherichia coli; assay: Antibacterial activity against Escherichia coli ATTC 25922 after 24 hrs by disk diffusion method; type: functional; method in brief: as §1
[3] = system: Pseudomonas aeruginosa; assay: Antibacterial activity against Pseudomonas aeruginosa ATTC 27853 after 24 hrs by disk diffusion method; type: functional; method in brief: as §1
[4] = system: Klebsiella pneumoniae; assay: Antibacterial activity against Klebsiella pneumoniae after 24 hrs by disk diffusion method; type: functional; method in brief: as §1
[5] = system: Trichophyton mentagrophytes; assay: Antifungal activity against Trichophyton mentagrophytes after 3 to 4 days by serial plate dilution method; type: functional
Method in brief: (§2)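 Sabouraud's agar (peptone 1 g, D-glucose 4 g, agar 2 g per 100 ml water, pH 5.7) plates were lawned with spore suspension (a loopful in 3 ml normal saline) and dried 1 h at 37 °C. Wells were punched and filled with compound in DMSO at 10–50 mg/ml, with a DMSO control. Plates in triplicate, 37 °C for 3–4 days.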

[6] = system: Talaromyces marneffei; assay: Antifungal activity against Penicillium marneffei after 3 to 4 days by serial plate dilution method; type: functional; method in brief: as §2
[7] = system: Aspergillus flavus; assay: Antifungal activity against Aspergillus flavus NCIM 524 after 3 to 4 days by serial plate dilution method; type: functional; method in brief: as §2
[8] = system: Aspergillus fumigatus; assay: Antifungal activity against Aspergillus fumigatus NCIM 902 after 3 to 4 days by serial plate dilution method; type: functional; method in brief: as §2
[9] = system: Trichophyton mentagrophytes; assay: Antifungal activity against Trichophyton mentagrophytes at 10 to 50 ug/ml after 3 to 4 days; type: functional
[10] = system: Talaromyces marneffei; assay: Antifungal activity against Penicillium marneffei at 10 to 50 ug/ml after 3 to 4 days; type: functional
[11] = system: Staphylococcus aureus; assay: Antibacterial activity against Staphylococcus aureus ATTC 25923 after 24 hrs by broth dilution method; type: functional; settings: ATTC 25923, 24 h
[12] = system: Escherichia coli; assay: Antibacterial activity against Escherichia coli ATTC 25922 after 24 hrs by broth dilution method; type: functional; settings: ATTC 25922, 24 h
[13] = system: Klebsiella pneumoniae; assay: Antibacterial activity against Klebsiella pneumoniae after 24 hrs by […]

MIC [9] | MIC [10] | MIC [11] | MIC [12] | MIC [13] | SMILES | inhibition zone (IZ) [1] | inhibition zone (IZ) [2] | inhibition zone (IZ) [3] | inhibition zone (IZ) [4] | inhibition zone (IZ) [5] | inhibition zone (IZ) [6] | inhibition zone (IZ) [7] | inhibition zone (IZ) [8]
 |  |  |  |  | O=C(Nc1ccc(Cl)nc1)c1cc(-c2ccc(Cl)cc2)n(-c2ccc(F)cc2)n1 | <10 mm | <10 mm | <10 mm | <10 mm | <10 mm | <10 mm | <10 mm | <10 mm
3.12 µg/mL | 6.25 µg/mL |  |  |  | Cc1cc(C2CCCCC2)n(O)c(=O)c1.NCCO [CICLOPIROX OLAMINE] |  |  |  |  | 27 mm | 23 mm | 27 mm | 26 mm
12.5 µg/mL (≈ 31.3 µM) | 12.5 µg/mL (≈ 31.3 µM) | 12.5 µg/mL (≈ 31.3 µM) | 12.5 µg/mL (≈ 31.3 µM) | 12.5 µg/mL (≈ 31.3 µM) | O=C(c1cc(-c2ccc(Cl)cc2)n(-c2ccc(F)cc2)n1)N1CCC(O)CC1 | 23 mm | 24 mm | 29 mm | 21 mm | 26 mm | 24 mm | 29 mm | 27 mm
12.5 µg/mL (≈ 24.5 µM) | 12.5 µg/mL (≈ 24.5 µM) | 12.5 µg/mL (≈ 24.5 µM) | 12.5 µg/mL (≈ 24.5 µM) |  | C=CCNC(=O)NNC(=O)c1sc(-c2cc(-c3ccc(Cl)cc3)n(-c3ccc(F)cc3)n2)nc1C | 21 mm | 22 mm | <10 mm | 21 mm | 19 mm | 21 mm | 21 mm | 23 mm
 |  |  |  |  | CCOC(=O)c1sc(NC(=O)c2cc(-c3ccc(Cl)cc3)n(-c3ccc(F)cc3)n2)nc1C | <10 mm | <10 mm | <10 mm | <10 mm | <10 mm | <10 mm | <10 mm | <10 mm
 |  |  | 12.5 µg/mL (≈ 26.8 µM) |  | Fc1ccc(-n2nc(-c3nc(-c4ccc(Cl)cc4)cs3)cc2-c2ccc(Cl)cc2)cc1 | <10 mm | 21 mm | 16 mm | 17 mm | 19 mm | <10 mm | <10 mm | <10 mm
12.5 µg/mL (≈ 19.4 µM) | 12.5 µg/mL (≈ 19.4 µM) | 12.5 µg/mL (≈ 19.4 µM) | 12.5 µg/mL (≈ 19.4 µM) | 50 µg/mL (≈ 77.8 µM) | Cc1nc(-c2cc(-c3ccc(Cl)cc3)n(-c3ccc(F)cc3)n2)sc1C(=O)NNC(=O)NC(=O)c1ccc(C(F)(F)F)cc1 | 19 mm | 20 mm | <10 mm | 19 mm | 17 mm | 22 mm | <10 mm | 25 mm
 |  |  |  |  | Cc1nc(-c2cc(-c3ccc(Cl)cc3)n(-c3ccc(F)cc3)n2)sc1C(=O)NNC(=S)NC(=O)c1ccccc1 | <10 mm | <10 mm | <10 mm | <10 mm | <10 mm | <10 mm | <10 mm | <10 mm
12.5 µg/mL (≈ 25.9 µM) | 12.5 µg/mL (≈ 25.9 µM) | 12.5 µg/mL (≈ 25.9 µM) | 12.5 µg/mL (≈ 25.9 µM) |  | CCCCCC(=O)N1CCN(C(=O)c2cc(-c3ccc(Cl)cc3)n(-c3ccc(F)cc3)n2)CC1 | 18 mm | 18 mm | <10 mm | 21 mm | 20 mm | 19 mm | <10 mm | 28 mm
12.5 µg/mL (≈ 29.2 µM) | 12.5 µg/mL (≈ 29.2 µM) | 12.5 µg/mL (≈ 29.2 µM) | 12.5 µg/mL (≈ 29.2 µM) | 50 µg/mL (≈ 117 µM) | Cc1nc(-c2cc(-c3ccc(Cl)cc3)n(-c3ccc(F)cc3)n2)sc1C(=O)NN | 20 mm | 18 mm | 19 mm | 19 mm | 19 mm | 20 mm | <10 mm | 19 mm
12.5 µg/mL (≈ 27.4 µM) | 12.5 µg/mL (≈ 27.4 µM) | 12.5 µg/mL (≈ 27.4 µM) | 12.5 µg/mL (≈ 27.4 µM) | 50 µg/mL (≈ 110 µM) | CCNC(=O)N1CCN(C(=O)c2cc(-c3ccc(Cl)cc3)n(-c3ccc(F)cc3)n2)CC1 | 18 mm | 19 mm | <10 mm | 17 mm | 24 mm | 19 mm | 17 mm | 18 mm
12.5 µg/mL (≈ 26.7 µM) | 12.5 µg/mL (≈ 26.7 µM) | 12.5 µg/mL (≈ 26.7 µM) | 12.5 µg/mL (≈ 26.7 µM) | 50 µg/mL (≈ 107 µM) | C=CCNC(=O)N1CCN(C(=O)c2cc(-c3ccc(Cl)cc3)n(-c3ccc(F)cc3)n2)CC1 | 20 mm | 19 mm | 19 mm | 19 mm | 22 mm | 24 mm | 19 mm | 16 mm
12.5 µg/mL (≈ 27.6 µM) | 12.5 µg/mL (≈ 27.6 µM) | 12.5 µg/mL (≈ 27.6 µM) | 12.5 µg/mL (≈ 27.6 µM) | 12.5 µg/mL (≈ 27.6 µM) | O=C(c1cc(-c2ccc(Cl)cc2)n(-c2ccc(F)cc2)n1)N1CCN(C(=O)C2CC2)CC1 | 20 mm | 20 mm | 17 mm | 19 mm | 20 mm | 21 mm | 24 mm | 22 mm
12.5 µg/mL (≈ 23.6 µM) | 12.5 µg/mL (≈ 23.6 µM) | 12.5 µg/mL (≈ 23.6 µM) | 12.5 µg/mL (≈ 23.6 µM) |  | N#Cc1ccc(NC(=O)N2CCN(C(=O)c3cc(-c4ccc(Cl)cc4)n(-c4ccc(F)cc4)n3)CC2)cc1 | 21 mm | 19 mm | <10 mm | 19 mm | 21 mm | 23 mm | <10 mm | 24 mm
 |  |  |  |  | Cc1nc(NC(=O)c2cc(-c3ccc(Cl)cc3)n(-c3ccc(F)cc3)n2)sc1C(=O)O | <10 mm | <10 mm | <10 mm | <10 mm | <10 mm | <10 mm | <10 mm | <10 mm
 |  |  |  |  | Cc1nc(-c2cc(-c3ccc(Cl)cc3)n(-c3ccc(F)cc3)n2)sc1-c1n[nH]c(=O)o1 | <10 mm | <10 mm | <10 mm | <10 mm | <10 mm | <10 mm | <10 mm | <10 mm
